Drawing on PubChem BioAssay AID602416 (Sanford-Burnham Center for Chemical Genomics, 2012), this text covers EC50 for six compounds.

The structures appear in SMILES notation. The source made the active and inactive calls.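 The calls were made as follows: active = mean EC50 at or below 20 µM; inactive = the rest.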 Where only a bound is given, the exact number is not on record here.

The experiment has as its target CHO-XBP1 luciferase reporter, IRE1-XBP1 activation, luminescence. Nature of the experiment: XBP1 luciferase reporter activation in CHO cells – cell-based, luminescence, set 3, counter-screen for apoptotic UPR arm activator project, SAR follow-up (AID 602416). In outline: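 Assay system: CHO cells stably expressing XBP1 luciferase reporter, IRE1-XBP1 arm / Probe or stimulus: no tunicamycin stimulus in compound wells / Compound dosing: dose series, DMSO ≤1% final / Schedule: compound exposure 6 h at 37 °C / Measured by: Steady-Glo luminescence / Control set: tunicamycin 10 µg/mL high control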
For orientation: Reporter assays use an easily measured gene product as a stand-in for the process of interest.

A word on the EC50: it is the concentration that produces a half-maximal response. For the compound `CC(C)(C)C1CCN(S(=O)(=O)c2ccc(NC(=O)c3ccc([N+](=O)[O-])o3)cc2)CC1`, the EC50 was > 80 µM (inactive). For `O=C(Nc1ccc(S(=O)(=O)N2CCC(Cl)CC2)cc1)c1ccc([N+](=O)[O-])o1`, the EC50 is > 80 µM (inactive).

Turning to `CC1CCN(S(=O)(=O)c2ccc(NC(=O)c3ccc([N+](=O)[O-])o3)cc2)CC1`, the EC50 was > 80 µM (inactive). In the case of `O=C(Nc1ccc(S(=O)(=O)N2CCC(F)CC2)cc1)c1ccc([N+](=O)[O-])o1`, the EC50 is > 80 µM (inactive). On to `O=C(Nc1ccc(S(=O)(=O)N2CCCCC2)cc1)c1ccc([N+](=O)[O-])o1`, for which the EC50 was > 80 µM (inactive). On to `CC1(C)CCN(S(=O)(=O)c2ccc(NC(=O)c3ccc([N+](=O)[O-])o3)cc2)CC1`, for which the EC50 is > 80 µM (inactive).
